# Where “and” joins values, the source holds several entries; their conditions need not be identical. Identical values can stand only once.
# Legend:
# [1] = system: MYC-dependent cancer cells; test: Cell viability, MYC-dependent cancer cells; type: cell-based; details: MycCaP, LNCaP, PC3, MV4–11, HL-60, P493–6, SK-N-B2; 5 days
# In short: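 Cells were seeded at 1000 to 5000 per well in 96-well plates, depending on cell type. Viable cells were counted, or MTS absorbance was read at 490 nm, 2 to 7 days after treatment. MycCaP, PC3, LNCaP and P493–6 were grown in RPMI1640, SK-N-BE(2) in F12 and MV411 in IMDM, each with 10% heat-inactivated FBS and 1% penicillin-streptomycin.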
# [2] = system: MYC transcriptional activity (E-box-luciferase); test: E-box luciferase reporter assay in vitro; type: cell-based
# In short: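 MycCaP cells stably carrying either MYC E-box-luciferase reporter or control mCherry-P2A-luciferase vector plated 10000 cells/well. Serial dilution of test compound added the next day; luminescence read by Steady-Glo after 4 hr treatment.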
# γ-H2AX = γ-H2AX staining; type: cell-based, human; details: 10 μM, 24-hour treatment
# In short: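 PC3 cells were fixed in 4% PFA and permeabilised with 0.5% Triton-X. They were then stained with anti-phospho-histone H2A.X (Ser139) antibody at 1:1000.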
# [3] = Pharmacokinetics of 361 in C57BL/6 mice; type: in vivo; details: male, C57BL/6, mouse, plasma, 50 mg/kg
# [4] = system: human prostate cancer patient derived xenografts; test: Prostate cancer PDX model; type: in vivo, mouse; details: 55 mg/kg/day, 3 consecutive days a week for 2 weeks
# In short: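 Minced fragments (~10 mm²) of prostate PDX TM00298 were implanted into the flanks of male NSG mice. Once grafts were measurable, test compound was given i.p. at 55 mg/kg/day on 3 consecutive days a week for two weeks. Tumour growth was expressed as percentage, n = 9 or 10 grafts.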
# [5] = Maximum tolerated dose / acute toxicity in mice; type: in vivo; details: 361-treated mice
smiles,measurement,setting,value
"Cn1nc(C(F)(F)F)cc1-c1ccc(OCc2ccc(Cl)cc2)c(-c2cc(C(F)(F)F)cc(C(F)(F)F)c2)c1O [Compound 361, 6-((4-chlorobenzyl)oxy)-3-(1-methyl-3-(trifluoromethyl)-1H-pyrazol-5-yl)-3’,5’-bis(trifluoromethyl)-[1,1’-biphenyl]-2-ol]","IC50s, cell viability",[1],low micromolar
same,E-box-luciferase versus CMV-luciferase activity in vitro,[2],selectively inhibited E-box-luciferase but not CMV-luciferase activity
same,induction of γ-H2AX,γ-H2AX,did not observe induction
same,Cmax,[3]; ip,27200 ng/mL and 46 µM
same,concentration at 24 hr,[3]; ip,12700 ng/mL and 21 µM
same,half-life,[3]; ip,44 h
same,Cmax,[3]; po,13900 ng/mL and 23 µM
same,concentration at 24 hr,[3]; po,9 µM and 5280 ng/mL
same,half-life,[3]; po,20 h
same,anti-tumor efficacy,[4],confirmed 361 anti-tumor efficacy
same,histopathological analysis of major organs,[5],suppression of the splenic white pulp and hepatocyte hypertrophy

# — article PMC6939458 (Cancer cell, 2019)
